ChEMBL document CHEMBL3588752, “Synthesis and in Vitro Anticancer Activity of the First Class of Dual Inhibitors of REV-ERBβ and Autophagy” (J Med Chem, 2015)
Activity calls are given as the source filed them. No cut-off for these calls is given here.

Tests used:
[1] = system: BT-474; experiment: Cytotoxicity against human BT474 cells assessed as reduction in cell number incubated for 72 hrs; type: functional, cell-based; details: BT-474, 72 h
Procedure, shortened: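 Cells seeded at 2000/well and left overnight, then exposed 72 h to seven 3-fold serial dilutions from 100 µM. Cell number read by CyQUANT DNA dye (independent of metabolism), relative to vehicle as 100%. BT-474 grown in high-glucose DMEM, 4 mM L-glutamine, 10% FBS, 0.25 mM pyruvate.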

[2] = system: HMEC; experiment: Cytotoxicity against HMEC cells assessed as reduction in cell number incubated for 72 hrs; type: cell-based; details: Homo sapiens
[3] = Toxicity against human BT474 cells assessed as reduction in cell number at 10 uM incubated for 16 hrs; type: cell-based; details: bt-474, 16 h
[4] = system: BT-474; experiment: Lysosomotropic activity in human BT474 cells assessed as […] incubated for 24 hrs by lysosomotropy assay; type: functional, cell-based; details: BT-474, 24 h
Procedure, shortened: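 Seeded at 2000 cells/well overnight, then treated. Lysosomal staining (LysoTracker fluorescence) measured 24 h post-treatment. IC50 from concentration–response plots, mean ± SEM, N ≥ 6.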

[5] = target: T1, Nuclear receptor subfamily 1 group D member 2 (Homo sapiens) (UniProt Q14995); experiment: Inhibition of REV-ERBbeta in human BT474 cells assessed as increase in BMAL1 expression at 10 uM incubated for 16 hrs by immunoblot method; details: BT-474
T1 sequence (whole entry): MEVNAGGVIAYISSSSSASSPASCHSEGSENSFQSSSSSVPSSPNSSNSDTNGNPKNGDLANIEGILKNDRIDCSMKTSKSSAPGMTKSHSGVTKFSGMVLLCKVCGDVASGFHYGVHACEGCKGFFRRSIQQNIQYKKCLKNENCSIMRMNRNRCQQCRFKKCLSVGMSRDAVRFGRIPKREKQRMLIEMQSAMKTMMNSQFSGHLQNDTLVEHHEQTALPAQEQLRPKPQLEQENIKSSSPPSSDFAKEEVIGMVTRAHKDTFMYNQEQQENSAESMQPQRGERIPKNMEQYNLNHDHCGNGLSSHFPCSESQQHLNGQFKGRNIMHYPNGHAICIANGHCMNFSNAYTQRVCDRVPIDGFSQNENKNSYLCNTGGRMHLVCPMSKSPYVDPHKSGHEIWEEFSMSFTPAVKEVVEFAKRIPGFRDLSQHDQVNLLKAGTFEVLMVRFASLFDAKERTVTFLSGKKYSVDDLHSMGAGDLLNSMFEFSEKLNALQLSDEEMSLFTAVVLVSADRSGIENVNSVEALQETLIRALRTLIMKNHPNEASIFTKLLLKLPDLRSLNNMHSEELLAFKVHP

[6] = system: BT-474; experiment: Inhibition of autophagy in human BT474 cells assessed as increase in LC3-II protein levels at 10 uM by immunoblot method; type: functional, cell-based
Procedure, shortened: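 BT-474 exposed 4 h at 10 µM. Protein extracted in RIPA buffer and immunoblotted for LC3B and GAPDH in TBS-T with 5% BSA. HRP secondary at 1:20000, ECL detection. Band densitometry reported as LC3B/GAPDH ratio.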

[7] = target: T1, Nuclear receptor subfamily 1 group D member 2 (Homo sapiens); experiment: Inhibition of REV-ERBbeta (unknown origin) expressed in HEK293 cells incubated for 24 hrs assessed as inhibition of receptor-mediated transcriptional repression by REV-ERB luciferase reporter assay; type: cell-based
Procedure, shortened: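 HEK-293 co-transfected with a REV-ERBβ expression plasmid and a reporter with two REV-ERB response elements driving Cypridina luciferase. Compounds added the next day; luciferase activity read after 24 h. IC50 from concentration–response plots, mean ± SEM, N ≥ 6.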

[8] = system: HepG2; experiment: Cytotoxicity against human HepG2 cells assessed as reduction in cell number incubated for 72 hrs; type: functional, cell-based; details: HepG2, 72 h
Procedure, shortened: (§1)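 Grown in high-glucose DMEM with 4 mM L-glutamine, 10% FBS and 0.5 mM sodium pyruvate. Seeded at 2000 cells/well overnight, then treated 72 h with seven 3-fold dilutions from 100 µM. Cell number by CyQUANT, % of vehicle. IC50 by log(inhibitor)–response fit, mean ± SEM, n ≥ 6.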

[9] = system: LNCaP; experiment: Cytotoxicity against human LNCAP cells assessed as reduction in cell number incubated for 72 hrs; type: functional, cell-based
Procedure, shortened: (§2)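 RPMI-1640 with 4 mM L-glutamine and 10% FBS for culture. 2000 cells/well seeded overnight, then 72 h exposure to seven 3-fold dilutions (top 100 µM; top 900 µM for the reference autophagy inhibitor in MDA-MB-361). Cell number by CyQUANT relative to vehicle. IC50 from concentration–response curves, mean ± SEM, n ≥ 6.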

[10] = Inhibition of cell proliferation of PDAC cells (unknown origin); type: functional, cell-based
[11] = system: MDA-MB-361; experiment: Cytotoxicity against human MDA-MB-361 cells assessed as reduction in cell number incubated for 72 hrs; type: functional, cell-based; details: MDA-MB-361, 72 h; procedure, shortened: as §2
[12] = system: HepG2; experiment: Reduction in GFP expression in human HepG2 cells transfected with plasmids co-expressing GFP and shRNAs against REV-ERBbeta followed by compound treatment 24 hrs post-transfection and measured 48 hrs post dose; type: functional, cell-based
[13] = Cytotoxicity against human SKBR3 cells assessed as reduction in cell number incubated for 72 hrs; type: functional, cell-based; details: SK-BR-3, 72 h
Procedure, shortened: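 McCoy's medium plus 10% FBS; 2000 cells/well, overnight attachment, 72 h treatment with seven 3-fold dilutions from 100 µM (900 µM top for the reference autophagy inhibitor). CyQUANT cell number as % of vehicle. IC50 by log(inhibitor)–response fitting, mean ± SEM of ≥6 experiments.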

[14] = Inhibition of cell proliferation of breast cancer cells (unknown origin); type: functional, cell-based; details: Cancer cell lines
[15] = system: LNCaP; experiment: Reduction in GFP expression in human LNCAP cells transfected with plasmids co-expressing GFP and shRNAs against REV-ERBbeta followed by compound treatment 24 hrs post-transfection and measured 48 hrs post dose; type: functional, cell-based
[16] = system: MCF7; experiment: Cytotoxicity against human MCF7 cells assessed as reduction in cell number incubated for 72 hrs; type: functional, cell-based; details: MCF7, 72 h; procedure, shortened: as §1
[17] = Inhibition of cell proliferation of lung cancer cells (unknown origin); type: functional, cell-based; details: Cancer cell lines
[18] = Reduction in GFP expression in human SKBR3 cells transfected with plasmids co-expressing GFP and shRNAs against REV-ERBbeta followed by compound treatment 24 hrs post-transfection and measured 48 hrs post dose; type: functional, cell-based; details: SK-BR-3

Structure (SMILES) | IC50 [1] [µM] | IC50 [2] [µM] | also measured
CCN(CC)Cc1cc(CNC2(c3ccccc3F)CCCC2)ccc1O | > 100 |  | 
CCN1CCN(Cc2cc(CNC3(c4ccccc4F)CCCC3)ccc2O)CC1 | 39.3 | > 100 | 
CN1CCN(Cc2cc(CNC3(c4cccc(F)c4)CCCC3)ccc2O)CC1 | 14.2 | > 100 | 
CC1CCC(Cc2cccc(CNC3(c4ccccc4F)CCCC3)c2)CC1 (mixture of isomers) | > 100 |  | 
Oc1ccc(CNC2(c3ccccc3F)CCCC2)cc1CN1CCN(c2ccccc2)CC1 | 37.8 | > 100 | 
CN1CCN(Cc2cc(CNC3(c4ccc(F)cc4)CCCC3)ccc2O)CC1 | 9.41 | > 100 | Activity [3]: Non-toxic; IC50 [4]: 10 µM; inhibition [5]: Active; inhibition [6]: Active; inhibition [7]: Active
CC(NCc1ccc(O)c(CN2CCN(C)CC2)c1)c1ccccc1F (stereo not drawn) | > 100 |  | 
COc1cccc(C2(NCc3ccc(O)c(CN4CCN(C)CC4)c3)CCCC2)c1 | 11.8 | 13.1 | 
CN1CCN(Cc2cc(CNC3(c4ccccc4)CCCC3)ccc2O)CC1 | 27.5 | > 100 | 
COc1ccc(CNC2(c3ccccc3F)CCCC2)cc1CN1CCN(C)CC1 | > 100 |  | 
CN1CCN(Cc2ccc(CNC3(c4ccccc4F)CCCC3)cc2)CC1 | > 100 |  | 
Oc1ccc(CNC2(c3ccccc3F)CCCC2)cc1CN1CCN(Cc2ccccc2)CC1 | 34.7 | > 100 | 
COc1ccccc1C1(NCc2ccc(O)c(CN3CCN(C)CC3)c2)CCCC1 | 31.1 | 17.4 | 
CCN(CC)CCCC(C)Nc1ccnc2cc(Cl)ccc12 (racemic) [CHLOROQUINE] |  |  | IC50 [8]: 25 µM; IC50 [9]: 32.9 µM; IC50 [10]: 10 µM; IC50 [11]: 97 µM; Activity [12]: Active; IC50 [13]: 50.4 µM; IC50 [14]: > 100 µM; Activity [15]: Active; IC50 [16]: 23.4 µM; IC50 [17]: > 100 µM; Activity [18]: Active
CN1CCN(Cc2cc(CN(C)C3(c4ccccc4F)CCCC3)ccc2O)CC1 | > 100 |  | 
